Data published in ChEMBL document CHEMBL1681697, “Simple phosphonic inhibitors of human neutrophil elastase” (Bioorg Med Chem Lett, 2011).
Values after ≈ are worked out from the molar mass of the structure shown.

Columns and labels:
[1] = target: Chymotrypsin-like elastase family member 1 (Sus scrofa) (UniProt P00772); assay: Inhibition of porcine pancreatic elastase at 5 uM after 15 mins
Summary of the method: (§1)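 Single-point screen: each enzyme incubated with inhibitor at 37 °C, then residual activity measured. Inhibition below 5% was scored as no inhibition.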

[2] = target: T1, Neutrophil elastase (Homo sapiens) (UniProt P08246); assay: Inhibition of human neutrophil elastase at 5 uM after 15 mins; summary of the method: as §1
T1 sequence (whole entry): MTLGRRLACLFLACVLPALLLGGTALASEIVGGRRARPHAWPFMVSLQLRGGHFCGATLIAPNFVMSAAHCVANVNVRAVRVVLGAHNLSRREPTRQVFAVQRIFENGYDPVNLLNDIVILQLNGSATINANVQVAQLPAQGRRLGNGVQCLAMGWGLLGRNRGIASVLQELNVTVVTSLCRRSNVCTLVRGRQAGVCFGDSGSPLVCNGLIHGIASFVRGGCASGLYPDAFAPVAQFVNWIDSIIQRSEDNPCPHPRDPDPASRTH

[3] = Inhibition of trypsin at 5 uM after 15 mins; summary of the method: as §1
LoVo [4] = assay: Antiproliferative activity against human multidrug-resistant LoVo cells assessed as growth inhibition at 100 ug/ml after 72 hrs; type: functional
MCF7 [5] = assay: Antiproliferative activity against human MCF7 cells after 72 hrs; type: functional, cell-based; conditions: MCF7, 72 h
A549 = assay: Antiproliferative activity against human A549 cells assessed as growth inhibition at 100 ug/ml after 72 hrs; type: functional; conditions: A549, 72 h
LoVo [6] = assay: Antiproliferative activity against human LoVo cells after 72 hrs; type: functional, cell-based
[7] = Ratio of dissociation of enzyme-inhibitor-substrate complex to Ki for chymotrypsin
MCF7 [8] = assay: Antiproliferative activity against human MCF7 cells assessed as growth inhibition at 100 ug/ml after 72 hrs; type: functional; conditions: MCF7, 72 h
LoVo [9] = assay: Antiproliferative activity against human LoVo cells assessed as growth inhibition at 100 ug/ml after 72 hrs; type: functional

Chain of Chymotrypsin-like elastase family member 1 (Sus scrofa) (P00772 whole entry): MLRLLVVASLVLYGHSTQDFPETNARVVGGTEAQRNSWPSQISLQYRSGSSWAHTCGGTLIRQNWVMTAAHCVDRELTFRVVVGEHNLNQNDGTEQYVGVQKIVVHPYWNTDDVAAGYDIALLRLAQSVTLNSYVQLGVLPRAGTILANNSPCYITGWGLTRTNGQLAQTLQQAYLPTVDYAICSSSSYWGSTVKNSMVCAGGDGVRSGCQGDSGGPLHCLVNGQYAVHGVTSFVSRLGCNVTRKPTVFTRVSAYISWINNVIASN

Compound | inhibition [1] [%] | inhibition [2] [%] | inhibition [3] [%] | further results
CCC[C@@H](NC(=O)OCc1ccccc1)P(=O)(Oc1cccc(C)c1C)Oc1cccc(C)c1C | < 5 | < 5 |  | 
CC(C)[C@@H](NC(=O)OCc1ccccc1)P(=O)(Oc1ccc(C(C)(C)C)cc1)Oc1ccc(C(C)(C)C)cc1 | < 5 |  | < 5 | 
Cc1ccc(C)c(OP(=O)(Oc2cc(C)ccc2C)[C@H](NC(=O)OCc2ccccc2)C(C)C)c1 | < 5 | < 5 | < 5 | 
Cc1ccccc1OP(=O)(Oc1ccccc1C)[C@@H](CC(C)C)NC(=O)OCc1ccccc1 | < 5 |  |  | 
CCC(NC(=O)OCc1ccccc1)P(=O)(Oc1ccc(C(C)(C)C)cc1)Oc1ccc(C(C)(C)C)cc1 (centres undefined) | < 5 | < 5 |  | 
CCC[C@@H](NC(=O)OCc1ccccc1)P(=O)(Oc1ccc(C(=O)OC)cc1)Oc1ccc(C(=O)OC)cc1 |  |  |  | inhibition at 100 µg/mL (LoVo [4]): 47%; IC50 (MCF7 [5]): 52 µg/mL (≈ 93.6 µM); inhibition at 100 µg/mL (A549): 40%; IC50 (LoVo [6]): 47 µg/mL (≈ 84.6 µM); Ratio [7]: < 50 M⁻¹ s⁻¹
CCC(NC(=O)OCc1ccccc1)P(=O)(Oc1ccc(C(=O)OC)cc1)Oc1ccc(C(=O)OC)cc1 (centres undefined) |  |  |  | inhibition at 100 µg/mL (LoVo [4]): 38%; inhibition at 100 µg/mL (A549): 31%; IC50 (LoVo [6]): 73 µg/mL (≈ 135 µM); Ratio [7]: 1070 M⁻¹ s⁻¹; inhibition at 100 µg/mL (MCF7 [8]): 49%
COC(=O)c1ccc(OP(=O)(Oc2ccc(C(=O)OC)cc2)[C@H](NC(=O)OCc2ccccc2)C(C)C)cc1 | < 5 |  |  | inhibition at 100 µg/mL (LoVo [4]): 54%; IC50 (MCF7 [5]): 47 µg/mL (≈ 84.6 µM); inhibition at 100 µg/mL (A549): 46%; IC50 (LoVo [6]): 32 µg/mL (≈ 57.6 µM); Ratio [7]: < 50 M⁻¹ s⁻¹
C[C@@H](NC(=O)OCc1ccccc1)P(=O)(Oc1ccc(C(C)(C)C)cc1)Oc1ccc(C(C)(C)C)cc1 |  |  | < 5 | 
CSc1ccc(OP(=O)(Oc2ccc(SC)cc2)[C@@H](CC(C)C)NC(=O)OCc2ccccc2)cc1 | < 5 |  |  | 
COC(=O)c1ccc(OP(=O)(Oc2ccc(C(=O)OC)cc2)[C@@H](C)NC(=O)OCc2ccccc2)cc1 |  |  |  | inhibition at 100 µg/mL (LoVo [4]): 46%; IC50 (MCF7 [5]): 40 µg/mL (≈ 75.8 µM); inhibition at 100 µg/mL (A549): 25%; IC50 (LoVo [6]): 47 µg/mL (≈ 89.1 µM); Ratio [7]: 1530 M⁻¹ s⁻¹
CC(C)[C@@H](NC(=O)OCc1ccccc1)P(=O)(Oc1ccccc1)Oc1ccccc1 | < 5 | < 5 | < 5 | 
CCCC[C@@H](NC(=O)OCc1ccccc1)P(=O)(Oc1ccc(C(=O)OC)cc1)Oc1ccc(C(=O)OC)cc1 |  |  |  | Ratio [7]: < 50 M⁻¹ s⁻¹
CCC(NC(=O)OCc1ccccc1)P(=O)(Oc1ccccc1)Oc1ccccc1 (centres undefined) | < 5 |  |  | 
CSc1ccc(OP(=O)(Oc2ccc(SC)cc2)[C@H](NC(=O)OCc2ccccc2)C(C)C)cc1 | < 5 |  |  | 
CC(C)C[C@@H](NC(=O)OCc1ccccc1)P(=O)(Oc1ccc(Cl)cc1)Oc1ccc(Cl)cc1 | < 5 |  |  | 
CCCC[C@@H](NC(=O)OCc1ccccc1)P(=O)(Oc1ccccc1)Oc1ccccc1 | < 5 |  | < 5 | 
CC(C)[C@@H](NC(=O)OCc1ccccc1)P(=O)(Oc1ccc(S(C)(=O)=O)cc1)Oc1ccc(S(C)(=O)=O)cc1 |  |  |  | inhibition at 100 µg/mL (A549): 5%; inhibition at 100 µg/mL (LoVo [9]): 15%; Ratio [7]: 707 M⁻¹ s⁻¹; inhibition at 100 µg/mL (MCF7 [8]): 19%
CC(C)c1ccc(OP(=O)(Oc2ccc(C(C)C)cc2)[C@H](NC(=O)OCc2ccccc2)C(C)C)cc1 | < 5 | < 5 | < 5 | 
CCc1ccc(OP(=O)(Oc2ccc(CC)cc2)[C@H](NC(=O)OCc2ccccc2)C(C)C)cc1 |  |  | < 5 | 

Compound | inhibition [1] [%] | inhibition [2] [%] | inhibition [3] [%] | further results
COc1ccc(OP(=O)(Oc2ccc(OC)cc2)[C@H](NC(=O)OCc2ccccc2)C(C)C)cc1 |  |  | < 5 | 
COc1ccc(OP(=O)(Oc2ccc(OC)cc2)[C@@H](CC(C)C)NC(=O)OCc2ccccc2)cc1 |  | < 5 |  | 
CCc1ccc(OP(=O)(Oc2ccc(CC)cc2)[C@@H](C)NC(=O)OCc2ccccc2)cc1 | < 5 |  | < 5 | 
CCC(NC(=O)OCc1ccccc1)P(=O)(Oc1ccc(C)c(C)c1)Oc1ccc(C)c(C)c1 (centres undefined) | < 5 | < 5 |  | 
CCC[C@@H](NC(=O)OCc1ccccc1)P(=O)(Oc1ccc(OC)cc1)Oc1ccc(OC)cc1 | < 5 | < 5 |  | 
CCC(NC(=O)OCc1ccccc1)P(=O)(Oc1ccc(C(C)C)cc1)Oc1ccc(C(C)C)cc1 (centres undefined) |  |  | < 5 | 
C[C@@H](NC(=O)OCc1ccccc1)P(=O)(Oc1ccccc1)Oc1ccccc1 | < 5 |  | < 5 | 
COC(=O)c1ccc(OP(=O)(Oc2ccc(C(=O)OC)cc2)[C@@H](CC(C)C)NC(=O)OCc2ccccc2)cc1 |  |  |  | inhibition at 100 µg/mL (LoVo [4]): 6%; inhibition at 100 µg/mL (A549): 3%; inhibition at 100 µg/mL (LoVo [9]): 22%; Ratio [7]: < 50 M⁻¹ s⁻¹; inhibition at 100 µg/mL (MCF7 [8]): 8%
CCCC[C@@H](NC(=O)OCc1ccccc1)P(=O)(Oc1ccc(C(C)(C)C)cc1)Oc1ccc(C(C)(C)C)cc1 |  |  | < 5 | 
CCC(NC(=O)OCc1ccccc1)P(=O)(Oc1ccc(C)cc1)Oc1ccc(C)cc1 (centres undefined) | < 5 | < 5 |  | 
CCc1ccc(OP(=O)(Oc2ccc(CC)cc2)C(CC)NC(=O)OCc2ccccc2)cc1 (centres undefined) | < 5 |  |  | 
CCC(NC(=O)OCc1ccccc1)P(=O)(Oc1ccc(Cl)cc1)Oc1ccc(Cl)cc1 (centres undefined) |  |  |  | Ratio [7]: < 50 M⁻¹ s⁻¹
CC(C)[C@@H](NC(=O)OCc1ccccc1)P(=O)(Oc1ccc(C(C)(C)CC(C)(C)C)cc1)Oc1ccc(C(C)(C)CC(C)(C)C)cc1 | < 5 | < 5 | < 5 | 
CCC[C@@H](NC(=O)OCc1ccccc1)P(=O)(Oc1cc(C)cc(C)c1C)Oc1cc(C)cc(C)c1C | < 5 | < 5 |  | 
CCCC[C@@H](NC(=O)OCc1ccccc1)P(=O)(Oc1ccc(SC)cc1)Oc1ccc(SC)cc1 | < 5 | < 5 |  | 
CC(C)(C)C(=O)Oc1ccc(S(=O)(=O)Nc2ccccc2C(=O)NCC(=O)O)cc1 [SIVELESTAT] |  |  |  | inhibition at 100 µg/mL (LoVo [4]): 15%; inhibition at 100 µg/mL (LoVo [9]): 20%; inhibition at 100 µg/mL (MCF7 [8]): 61%
CCC[C@@H](NC(=O)OCc1ccccc1)P(=O)(Oc1cc(C)c(C)c(C)c1)Oc1cc(C)c(C)c(C)c1 | < 5 | < 5 | < 5 | 
CC(C)c1ccc(OP(=O)(Oc2ccc(C(C)C)cc2)[C@@H](C)NC(=O)OCc2ccccc2)cc1 | < 5 |  | < 5 | 
CSc1ccc(OP(=O)(Oc2ccc(SC)cc2)[C@@H](C)NC(=O)OCc2ccccc2)cc1 | < 5 |  | < 5 | 
Cc1ccc(C)c(OP(=O)(Oc2cc(C)ccc2C)[C@@H](CC(C)C)NC(=O)OCc2ccccc2)c1 |  | < 5 |  | 
